The test system of data set [1] is S100A10. The note with it: literature; ref [15]; cited from earlier work.
Data set [2] deals with S100A11. Particulars: cited from earlier work.
The target of data set [3] is T1, S100A6 (Homo sapiens, UniProt P06703). In words: Far-UV CD difference spectra, AnI with S100A6. Type of data set: binding.
In the next data set the test system is S100A6-Y84S. In words: Far-UV CD difference spectra, AnI with S100A6-Y84S. Type of data set: binding, human. The note with it: 5 mM calcium. An outline of the steps: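 Spectra of 10 μM protein with 50 μM AnI in 5 mM calcium binding buffer were recorded at 250–200 nm. The difference spectrum was complex minus free peptide minus free protein, converted to mean residue ellipticity assuming saturated sites.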

Data set [4] deals with T1, S100A6. In words: Trp fluorescence titration of AnI with S100A6. Type of data set: binding.
Data set [5] deals with S100A6 variants (Y73F, Y84S, Y73F/Y84S). In words: Binding affinity of AnI for substituted S100A6 variants. Details: species or system human. The note with it: data not shown.
In data set [6] the test system is calmodulin. In words: Trp fluorescence screen of AnI against calmodulin. Type of data set: binding. Particulars: protein:peptide ratio up to 5:1. A digest of the protocol: (§1)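 This screen used a thermostated cell, 295 nm excitation, and emission scanned over 305–400 nm. Concentrated protein in assay buffer was added stepwise to 2 μM AnI, up to 10 μM protein (5:1). For Trp-containing S100A1, A3, A8, A9 and A13, AnI was instead added to 2 μM protein up to 5:1 peptide:protein, and protein-only spectra were subtracted.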

The target of data set [7] is T2, S100A11 (Homo sapiens, UniProt P31949).
T2 sequence (P31949 1-105): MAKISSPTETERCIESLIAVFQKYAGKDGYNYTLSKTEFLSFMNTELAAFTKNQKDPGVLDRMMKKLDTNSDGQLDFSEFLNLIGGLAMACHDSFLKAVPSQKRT
In words: ITC of AnI binding to Ca2+-S100A11. A digest of the protocol: (§2)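 VP-ITC in 20 mM Tris, 0.2 mM EDTA, 1 mM TCEP, pH 7.5 with 5 mM calcium. Protein and peptide were co-dialysed with three buffer changes at 4°C. Because of its limited solubility, the AnI peptide was placed in the cell and the S100 protein titrated from the syringe. Runs were done at five temperatures (15–35°C). Integrated injection heats were fitted to a two identical non-interacting sites per dimer model.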

Data set [8] in a line: Analytical equilibrium ultracentrifugation. Type of data set: physicochemical. The note with it: 4°C, 35,000 rpm, 20 mM Tris, 1 mM TCEP, 0.2 mM EDTA, pH 7.5, absence or presence of 5 mM calcium; single species fit. An outline of the steps:
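Peptides were N-terminally acetylated; AnII carried an added C-terminal Tyr. Concentrations came from ε280 of 5,500 (AnI) and 1,490 (AnII) M−1 cm−1. Radial distributions were fitted to a single-species equilibrium equation using partial specific volumes of 0.748 (AnI) and 0.745 (AnII) cm3/g.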

For data set [9], the system named is sixteen members of S100 protein family. In words: Screen of peptides against S100 family. Type of data set: binding, human. Particulars: S100 proteins other than the partners found (S100A6, S100A10, S100A11).
Data set [10] concerns the target T1, S100A6. In words: ITC of AnI binding to Ca2+-S100A6. Particulars: different temperatures, relative to free energy of binding. A digest of the protocol:
as §2

Data set [11] can be described thus: Far-UV CD of free peptides. Type of data set: physicochemical. The note with it: TFE up to 60%, with or without calcium. An outline of the steps: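 Peptides were run at […] in 20 mM Tris, 3 mM DTT, 0.2 mM EDTA, pH 7.5, without or with 5 mM calcium. TFE was added up to 60% final. Buffer-corrected ellipticity was converted to mean residue ellipticity. Fraction helicity was taken from [Θ]222 against temperature-dependent fully coiled and fully helical reference values.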

Data set [12] concerns the target T2, S100A11. In words: Trp fluorescence titration of AnI with S100A11. Type of data set: binding. A digest of the protocol: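 Intrinsic Trp emission of 2 μM peptide, excited at 295 nm and read at 305–400 nm. Protein was added stepwise in 1.2 μM increments to 10 μM, a final 5:1 protein:peptide ratio. Emission intensity and maximum were followed. Kd came from fitting the intensity change against protein concentration to a model with two identical sites per dimer.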

For data set [13], the target named is T2, S100A11. In words: Far-UV CD difference spectra, peptide with S100A11. Type of data set: binding. Particulars: for fractional helicity upon binding: far-UV CD difference spectra, 10 μM protein, 50 μM peptide, 5 mM calcium; for coil-to-helix transition upon binding: far-UV CD, Ca2+-S100A11. An outline of the steps:
(§3)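 Recombinant S100 protein expressed in E. coli BL21(DE3), purified by phenyl-Sepharose and Sephadex G-75; S100A10 eluted in 8 M urea and refolded by dialysis. Far-UV CD recorded 250–200 nm on 10 μM protein plus 50 μM peptide in binding buffer with 5 mM calcium. Difference spectrum: complex minus free peptide minus free protein, converted to mean residue ellipticity assuming saturated sites. Fraction helicity derived from [Θ]222 against temperature-dependent coil and helix reference values.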

Data set [14] is described as follows: Trp fluorescence emission of free AnI. Type of data set: physicochemical. The note with it: free AnI in solution, excitation 295 nm, emission 305-400 nm, pH 7.5.
In data set [15] the test system is S100 protein family members (S100A1-S100A13, S100B, S100P, S100Z). In words: Trp fluorescence screen of AnI against other S100 proteins. Type of data set: binding, human. The note with it: any S100 protein other than S100A11 and S100A6; protein:peptide ratio up to 5:1. A digest of the protocol:
as §1

For data set [16], the system named is calmodulin. The note with it: ref [27]; cited from earlier work.
The next data set relates to Ca2+-S100P. The note with it: ref [25], cited from earlier work.
Data set [17] has as its target T2, S100A11. In words: ITC of AnII binding to Ca2+-S100A11. An outline of the steps:
(§4)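 Isothermal titration calorimetry in 20 mM Tris, 0.2 mM EDTA, 1 mM TCEP, pH 7.5. S100A10 was run with 5 mM calcium or without calcium; Ca2+-S100A11 was run with or without 100 mM NaCl. Protein and peptide were co-dialysed at 4°C. Screens injected 2 μL of about 0.75 mM peptide into about 20–25 μM protein at 10 and 25°C, continuing to saturation when heat appeared. Integrated heats were fit to two sequential sites per dimer, over five temperatures. ΔCp was taken from the slope of ΔHcal against temperature.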

Data set [18] concerns the target T3, S100A10 (Homo sapiens, UniProt P60903). In words: Far-UV CD difference spectra, AnII with S100A10. Type of data set: binding. A digest of the protocol:
as §3

Data set [19] deals with T3, S100A10. In words: ITC of AnII binding to S100A10. A digest of the protocol: as §4
[20] abbreviates: literature, AnII labeled with Prodan in that study, ref [15].
[21] abbreviates: 5 mM calcium, pH 7.5, excitation 295 nm.
The mark [22] stands for this setting: ITC screen and calcium dependence.
Where [23] appears, read: slope of ΔHcal vs temperature, ITC at 5 temperatures.

“Also recorded” adds a separate entry of the source. Read-outs that look alike come from different tables or passages of the source. Ends that are not written are not given here.

T3 sequence (P60903 whole entry): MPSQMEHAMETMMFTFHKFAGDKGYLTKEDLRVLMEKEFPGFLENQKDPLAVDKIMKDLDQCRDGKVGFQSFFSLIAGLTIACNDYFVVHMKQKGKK

Ac-AMVSEFLKQAWFIE [AnI]: the binding entry was “S100A10 binds AnII but not AnI” in the data set on S100A10 [1]; “S100A11 binds AnI but not AnII” in the data set on S100A11 [2] (setting [20]); “AnI has been found to bind Ca^2+-S100A6” on S100A6 [4] (Trp fluorescence screen, Ca2+-S100A6); “AnI has been found to bind Ca^2+-S100A6 and Ca^2+-S100A11” at S100A11 [12] (Trp fluorescence screen, Ca2+-S100A11). The “far-UV CD difference spectrum” value is listed as “A noted lower elipticity” on S100A6 [3] (AnI with Ca2+-S100A6 wild type, 10 μM protein, 50 μM AnI, 5 mM calcium) and “the difference spectrum for the Y84S variant has a similar spectrum to that of the wild type” in the data set with S100A6-Y84S. Moreover, the “coil-to-helix transition upon binding” value is recorded as “undergo a coil-to-helix transition upon binding” at S100A6 [3] (far-UV CD, Ca2+-S100A6) and “undergo a coil-to-helix transition upon binding” on S100A11 [13]. Also, the “fluorescence emission maximum wavelength of AnI upon addition of Ca2+-S100A6” value at S100A6 [4] (setting [21]) stood at 352 nm. In addition, the “change in Trp fluorescence without calcium” value on S100A6 [4] (S100A6 in the absence of calcium) is “No changes in Trp-fluorescence”. The “effect of S100A6 substitutions on binding affinity” value in data set [5] was “the substitutions do not have a significant effect on the binding affinity”. For the same substance, the “change in Trp fluorescence / binding in screen” value in the data set with calmodulin [6] was “did not show changes in Trp fluorescence; also recorded: Neither peptide was found to bind to calmodulin”. Also, the Kd at S100A11 [7] came to 5 ± 2 µM; on S100A11 [12], 5 ± 1 µM. Further, the “temperature dependence of dissociation constant” value at S100A11 [7] (ITC, 15-35°C) is given as “does not depend significantly on temperature”. The “enthalpy of binding ΔHcal at 15°C” value at S100A11 [7] (ITC, 15°C, 5 mM calcium) was -0.96 kcal/mol. The “enthalpy of binding ΔHcal at 35°C” value on S100A11 [7] (ITC, 35°C, 5 mM calcium) was -7.17 kcal/mol. Also, the “free energy of binding ΔG=−RTln(Kd)” value at S100A11 [7] (per binding site, from ITC Kd) is “≈ 30 kJ/mol; also recorded: ≈ 26 kJ/mol”. In addition, on S100A11 [7] (slope of ΔHcal vs temperature, ITC 15-35°C, 5 mM calcium), the “ΔCp,exp” value is recorded as −1.3±0.2 kJ/(mol·K). In data set [8], the “molecular mass in solution (oligomeric state)” value worked out at 1.9 ± 0.07 kDa. Further, the “binding to the other S100 proteins” value in data set [9] was “bind to only these S100 proteins and not the others”. The “enthalpy of binding (sign/size)” value at S100A6 [10] was “either negative or positive but small relative to the free energy of binding”. Moreover, in data set [11], the “secondary structure in TFE” value was “far-UV CD spectra characteristic of helices”. The “fluorescence emission maximum wavelength of AnI in presence of Ca2+-S100A11” value at S100A11 [12] (setting [21]) is given as 350 nm. In addition, the “change in Trp emission spectra without calcium” value at S100A11 [12] (S100A11 in the absence of calcium) is given as “very little change in the emission spectra”. For the same substance, at S100A11 [13], the “fractional helicity upon binding” value was found to be 0.59. For the same substance, the “fluorescence emission maximum wavelength of free AnI” value in data set [14] is reported as “approximately 359 nm”. Also, in [15], the “change in Trp fluorescence (emission maximum or intensity) in screen” value was “did not show changes in Trp fluorescence”.
With “melittin: peptide with the ability to bind both S100P and calmodulin”, the binding result was “has the ability to bind both S100P ([25]) and calmodulin” with calmodulin [16]; “has the ability to bind both S100P” in the data set on Ca2+-S100P. For the same substance, in the data set with Ca2+-S100P (melittin binding to Ca2+-S100P), the ΔCp is −2.5±0.5 kJ/(mol·K).
Ac-STVHEILSKLSLEGY [AnII]: the binding result is “S100A10 binds AnII but not AnI” with S100A10 [1]; “AnII can interact with Ca^2+-S100A11” in the data set on S100A11 [2] (NMR spectroscopy, ref [16]); “S100A11 binds AnI but not AnII” in the data set with S100A11 [2] (setting [20]); “this binding to S100A11 is also modulated by calcium; also recorded: AnII has been found to bind S100A10 and Ca^2+-S100A11” on S100A11 [17] (setting [22]); “the binding is independent of calcium; also recorded: AnII has been found to bind S100A10” on S100A10 [19] (setting [22]). The “molecular mass in solution (oligomeric state)” value in data set [8] is 1.9 ± 0.16 kDa. Further, in data set [9], the “binding to the other S100 proteins” value was “bind to only these S100 proteins and not the others”. Further, the “effect of ionic strength on thermodynamics of binding” value at S100A11 [17] (100 mM NaCl) is on record as “did not have any effect on the thermodynamics of binding”. The “enthalpy of binding (sign/size)” value was “endothermic but small relative to the Gibbs energy of binding” on S100A11 [17] (ITC); “large and negative; also recorded: exothermic” on S100A10 [19] (ITC, total enthalpy from both binding sites, entire temperature range). Besides, the “ΔCp,exp” value is reported as −1.1±0.2 kJ/(mol·K) at S100A11 [17] (setting [23]) and −2.4±0.3 kJ/(mol·K) at S100A10 [19] (setting [23]). The helicity when bound entry on S100A10 [18] (compared to AnII bound to S100A11) is listed as “AnII becomes more helical when bound to S100A10 compared to when it is bound to S100A11”. Besides, the “coil-to-helix transition upon binding” value is “undergo a coil-to-helix transition upon binding” at S100A10 [18] (far-UV CD, S100A10) and “undergo a coil-to-helix transition upon binding” on S100A11 [13]. For the same substance, the “secondary structure in TFE” value in [11] is listed as “far-UV CD spectra characteristic of helices”. For the same substance, on S100A11 [13], the “fractional helicity upon binding” value is given as 0.57. Moreover, the “effect of calcium on ITC binding” value at S100A10 [19] (5 mM calcium compared with absence of calcium) is given as “very similar to the data obtained in the absence of calcium”.

For orientation: Kd means the constant that tells how readily two partners part at equilibrium. The low end stands for higher affinity, the high end for lower affinity.

Values taken from article PMC2671235 (Biochemistry, 2009).
